{"source": "ChEMBL document CHEMBL4706701", "about": "“Synthesis and biological activity of selenopsammaplin A and its analogues as antitumor agents with DOT1L inhibitory activity” (Bioorg Med Chem, 2021)", "key": {"[1]": {"test_system": "A549", "assay": "Cytotoxicity against human A549 cells assessed as reduction in cell viability by SRB assay", "format": "functional, cell-based", "method_in_brief": "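Cells seeded in 96-well plates and exposed to compounds for the stated times. Zero-day controls were incubated 30 min. Cells were fixed and stained with 0.4% SRB in 1% acetic acid, and bound dye was dissolved in 10 mM Tris (pH 10.0). A515 was read, and IC50 was calculated by non-linear regression.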"}, "[2]": {"assay": "Selectivity ratio of IC50 for human MCF-10A cells to IC50 for human MDA-MB-231 cells", "format": "toxicity", "conditions": "MCF-10A cells versus MDA-MB-231 cells, read-out: Ratio IC50"}, "[3]": {"target": "Histone-lysine N-methyltransferase, H3 lysine-79 specific (Homo sapiens) (UniProt Q8TEK3)", "sequence (Q8TEK3 whole entry, looked up)": "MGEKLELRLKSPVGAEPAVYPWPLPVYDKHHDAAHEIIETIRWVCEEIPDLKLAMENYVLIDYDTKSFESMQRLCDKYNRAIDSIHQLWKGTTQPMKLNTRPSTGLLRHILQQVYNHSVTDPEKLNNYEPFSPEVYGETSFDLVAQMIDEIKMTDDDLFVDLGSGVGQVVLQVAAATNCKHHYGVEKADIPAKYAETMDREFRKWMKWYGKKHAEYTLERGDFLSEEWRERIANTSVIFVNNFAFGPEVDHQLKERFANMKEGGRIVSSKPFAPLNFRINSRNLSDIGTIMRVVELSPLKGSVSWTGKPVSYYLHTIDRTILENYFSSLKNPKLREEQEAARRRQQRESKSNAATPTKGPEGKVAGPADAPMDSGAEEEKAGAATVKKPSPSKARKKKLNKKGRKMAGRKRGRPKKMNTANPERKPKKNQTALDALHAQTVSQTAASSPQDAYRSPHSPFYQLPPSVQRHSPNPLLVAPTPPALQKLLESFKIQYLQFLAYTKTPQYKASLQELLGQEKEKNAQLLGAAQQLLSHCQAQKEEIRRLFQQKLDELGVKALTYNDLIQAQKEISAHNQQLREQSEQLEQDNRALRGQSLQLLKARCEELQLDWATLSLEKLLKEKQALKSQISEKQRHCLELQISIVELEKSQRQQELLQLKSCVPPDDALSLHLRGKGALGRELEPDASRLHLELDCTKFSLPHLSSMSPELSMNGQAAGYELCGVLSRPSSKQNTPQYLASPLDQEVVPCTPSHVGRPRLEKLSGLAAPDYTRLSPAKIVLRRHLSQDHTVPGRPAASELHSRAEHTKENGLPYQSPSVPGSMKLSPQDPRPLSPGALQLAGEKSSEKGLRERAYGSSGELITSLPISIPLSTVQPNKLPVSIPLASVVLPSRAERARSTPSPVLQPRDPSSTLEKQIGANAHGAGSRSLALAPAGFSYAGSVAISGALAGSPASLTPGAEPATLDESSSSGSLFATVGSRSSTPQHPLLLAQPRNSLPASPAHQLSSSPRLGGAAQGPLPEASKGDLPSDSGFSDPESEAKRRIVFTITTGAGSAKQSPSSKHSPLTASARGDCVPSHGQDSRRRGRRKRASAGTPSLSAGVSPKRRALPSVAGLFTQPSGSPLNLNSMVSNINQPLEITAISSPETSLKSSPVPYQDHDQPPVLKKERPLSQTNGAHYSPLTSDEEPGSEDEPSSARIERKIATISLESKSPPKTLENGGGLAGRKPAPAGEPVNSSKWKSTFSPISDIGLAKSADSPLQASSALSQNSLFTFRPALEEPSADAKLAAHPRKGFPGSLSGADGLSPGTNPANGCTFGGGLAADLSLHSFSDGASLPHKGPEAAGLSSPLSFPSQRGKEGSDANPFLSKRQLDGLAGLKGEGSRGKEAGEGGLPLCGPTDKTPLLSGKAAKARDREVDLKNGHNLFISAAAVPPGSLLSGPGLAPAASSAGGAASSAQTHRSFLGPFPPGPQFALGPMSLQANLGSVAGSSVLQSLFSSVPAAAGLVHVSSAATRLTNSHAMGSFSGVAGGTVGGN", "assay": "Inhibition of DOT1L in human MDA-MB-231 cells assessed as down regulation of H3K79me2 expression at 200 nM by Western blot analysis", "format": "cell-based", "method_in_brief": "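MDA-MB-231 lysates were made in 2× SDS sample buffer with vanadate and fluoride. 5-20 μg protein was run on 8–15% SDS-PAGE and blotted to PVDF. Membranes were blocked in 5% BSA, probed for H3K79me2 with total histone H3, and detected by ECL. Mean ± SD (n = 3), representative of three separate experiments.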"}, "[4]": {"target": "Histone-lysine N-methyltransferase, H3 lysine-79 specific (Homo sapiens) (UniProt Q8TEK3)", "assay": "Inhibition of DOT1L in human MDA-MB-231 cells assessed as effect on histone H3 methylation at 50 to 200 nM by Western blot analysis", "format": "cell-based", "conditions": "dose 50-200 nM", "method_in_brief": "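MDA-MB-231 cell lysates in 2× SDS buffer, protein by BCA; 5–20 μg on 8–15% SDS-PAGE, transferred to PVDF, BSA-blocked and probed with antibodies to H3K4me2, H3K27me2, H3K36me2, H3K79me2 and total histone H3; ECL detection. Mean ± SD (n = 3), three separate experiments.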"}, "[5]": {"test_system": "MDA-MB-231", "assay": "Antimigratory activity in human MDA-MB-231 cells assessed as suppression of wound closure after 24 hrs by microscopic analysis", "format": "functional, cell-based", "conditions": "dose 50-400 nM", "method_in_brief": "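MDA-MB-231 monolayers at 80–90% confluence scratched with a pipette tip, washed with PBS, then kept 24 h in medium with 1% FBS plus compound at various concentrations. Wounds photographed at 0 and 24 h; area measured by image analysis and expressed as wound healing (%) relative to the 0 h area. Mean ± SD (n = 3), three separate experiments.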"}, "[6]": {"test_system": "MDA-MB-231", "assay": "Antiinvasive activity in human MDA-MB-231 cells assessed as reduction in cell invasion through matrigel-coated chamber after 24 hrs by diff-quik staining based microscopic analysis", "format": "functional", "conditions": "dose 50-400 nM", "method_in_brief": "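MDA-MB-231 cells pretreated with compound (50–400 nM) for 24 h, harvested into serum-free medium and plated at 0.5–1 × 10⁶ cells/chamber on transwell inserts (8 μm pores) coated with type I collagen and 1:20 Matrigel/PBS; 30% FBS medium as chemoattractant below. After 24 h, invaded cells fixed, Diff-Quik stained, counted in 5 random fields at 200×; three separate experiments.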"}, "[7]": {"test_system": "MDA-MB-231", "assay": "Up regulation of CDH1 mRNA expression in human MDA-MB-231 cells at 50 to 200 nM measured after 24 hrs by RT-PCR analysis", "format": "functional, cell-based", "conditions": "dose 50-200 nM"}, "[8]": {"test_system": "MDA-MB-231", "assay": "Down regulation of VIM mRNA expression in human MDA-MB-231 cells at 50 to 200 nM measured after 24 hrs by RT-PCR analysis", "format": "functional, cell-based", "conditions": "dose 50-200 nM"}, "[9]": {"test_system": "MDA-MB-231", "assay": "Down regulation of ZEB1 expression in human MDA-MB-231 cells at 50 to 200 nM measured after 48 hrs by Western blot analysis", "format": "functional, cell-based", "conditions": "dose 50-200 nM", "method_in_brief": "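MDA-MB-231 cells exposed to compound for 48 h; lysates in 2× SDS sample buffer with orthovanadate and NaF, protein by BCA. 5–20 μg resolved on 8–15% SDS-PAGE, PVDF, BSA block, probed for E-cadherin, N-cadherin, ZEB1, vimentin; ECL detection, β-actin internal control, band densitometry. Mean ± SD (n = 3), three experiments.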"}, "[10]": {"test_system": "MDA-MB-231", "assay": "Antitumor activity against human MDA-MB-231 cells xenografted in BALB/c nu mouse assessed as tumor growth inhibition at 5 mg/kg, ip administered thrice per week for 38 days by caliper method relative to control", "format": "functional", "conditions": "MDA-MB-231, ip, 912 h, time 38 day, read-out: TGI", "method_in_brief": "(§1)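 Female BALB/c-nu mice (5–6 wk) given 1 × 10⁷ luciferase-expressing MDA-MB-231 cells in 50:50 DMEM/Matrigel into the fourth fat pad; randomized after 10 days (six per group). Dosed ip in EtOH/Cremophor/saline (5:5:90) three times weekly for 38 days. Tumor L, W, H measured by caliper, volume = LWH/2; body weight weekly; tumors excised and weighed at termination.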"}, "[11]": {"test_system": "MDA-MB-231", "assay": "Antitumor activity against human MDA-MB-231 cells xenografted in BALB/c nu mouse assessed as tumor growth inhibition at 15 mg/kg, ip administered thrice per week for 38 days by caliper method relative to control", "format": "functional", "conditions": "MDA-MB-231, ip, 912 h, time 38 day, read-out: TGI", "method_in_brief": "as §1"}, "[12]": {"assay": "Toxicity in human MDA-MB-231 cells xenografted BALB/c nu mouse assessed as change in body weight at 5 to 15 mg/kg, ip administered thrice per week for 38 days measured once per week during compound dosing", "format": "organism-based", "conditions": "in vivo, 912 h, dose 5-15 mg/kg, time 38 day", "method_in_brief": "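Female BALB/c-nu mice, 5–6 weeks old, received 1 × 10⁷ luciferase-expressing MDA-MB-231 cells in 50:50 DMEM/Matrigel into the fourth fat pad. At day 10, mice were randomized into groups of six. Dosing was i.p. three times weekly for 38 days, in vehicle EtOH/Cremophor/saline 5:5:90. Body weight was recorded weekly, and toxicity was judged by lethality and weight loss.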"}, "[13]": {"test_system": "MDA-MB-231", "assay": "Antimetastatic activity against human MDA-MB-231 cells xenografted in BALB/c nu mouse assessed as reduction in metastatic cells in lung tissue at 5 to 15 mg/kg, ip administered thrice per week for 38 days measured 1 week post last dose by H and E staining based immunohistochemical analysis", "format": "functional, organism-based", "conditions": "dose 5-15 mg/kg, time 45.0 day", "method_in_brief": "(§2)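 Tumors and lungs from orthotopic MDA-MB-231/Luc nude mice (ip dosing three times weekly, 38 days) fixed in 4% PFA, paraffin-embedded, sectioned, antigen-retrieved. Lungs H&E-stained for metastatic cells; tumor sections immunostained for Ki67, H3K79me2, E-cadherin, vimentin with HRP detection, hematoxylin counterstain, imaged at 200×.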"}, "[14]": {"test_system": "MDA-MB-231", "assay": "Antimetastatic activity against human MDA-MB-231 cells xenografted in ip dosed BALB/c nu mouse assessed as down regulation of vimentin expression in tumor tissue administered thrice per week for 38 days measured 1 week post last dose by Western blot analysis", "format": "functional, organism-based", "conditions": "dose 5-15 mg/kg, time 45.0 day", "method_in_brief": "(§3)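 Frozen tumor portions from the orthotopic MDA-MB-231 nude mouse study homogenized in complete lysis buffer; protein by Bradford assay. Western blotting for H3K79me2, E-cadherin and vimentin, β-actin internal control, band intensities semi-quantified; three separate experiments.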"}, "[15]": {"test_system": "MDA-MB-231", "assay": "Antimetastatic activity against human MDA-MB-231 cells xenografted in ip dosed BALB/c nu mouse assessed as up regulation of E-cadherin expression in tumor tissue administered thrice per week for 38 days measured 1 week post last dose by Western blot analysis", "format": "functional, organism-based", "conditions": "dose 5-15 mg/kg, time 45.0 day", "method_in_brief": "as §3"}, "[16]": {"test_system": "MDA-MB-231", "assay": "Antitumor activity against human MDA-MB-231 cells xenografted in BALB/c nu mouse assessed as down regulation of Ki67 expression in tumor tissue at 5 to 15 mg/kg, ip administered thrice per week for 38 days measured 1 week post last dose by H and E staining based immunohistochemical analysis", "format": "functional, organism-based", "conditions": "dose 5-15 mg/kg, time 45.0 day", "method_in_brief": "as §2"}}, "note": "Active and inactive are the calls of the source. The rule behind the calls is not given here.", "data": [{"compound": "O=C(NCC[Se][Se]CCNC(=O)/C(Cc1ccccc1)=N/O)/C(Cc1ccccc1)=N/O", "values": [{"measurement": "IC50", "setting": "[1]", "value": 0.08, "unit": "µM"}, {"measurement": "selectivity ratio", "setting": "[2]", "value": "> 100"}, {"measurement": "H3K79me2 downregulation (active/not active)", "setting": "[3]", "value": "Active"}, {"measurement": "inhibition", "setting": "[4]", "value": "Active"}, {"measurement": "Activity", "setting": "[5]", "value": "Dose-dependent effect"}, {"measurement": "Activity", "setting": "[6]", "value": "Dose-dependent effect"}, {"measurement": "Activity", "setting": "[7]", "value": "Active"}, {"measurement": "Activity", "setting": "[8]", "value": "Active"}, {"measurement": "Activity", "setting": "[9]", "value": "Active"}, {"measurement": "inhibition in vivo at 5 mg/kg", "setting": "[10]", "value": 45.5, "unit": "%"}, {"measurement": "inhibition in vivo at 15 mg/kg", "setting": "[11]", "value": 55.1, "unit": "%"}, {"measurement": "Activity", "setting": "[12]", "value": "Non-Toxic"}, {"measurement": "Activity", "setting": "[13]", "value": "Active"}, {"measurement": "Activity", "setting": "[14]", "value": "Dose-dependent effect"}, {"measurement": "Activity", "setting": "[15]", "value": "Dose-dependent effect"}, {"measurement": "Activity", "setting": "[16]", "value": "Active"}]}]}
